Assay outcomes as filed in PubChem BioAssay.
KCNK3 block = human KCNK3 channel inhibition, primary screen; O14649; CHO-KCNK3 thallium flux, FluxOR fluorescence; hits give low values; B-score at 10 µM; AID 602410; 340,000 tested, 0.84% active;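 active = B-score under library mean minus 4 SD, starting fluorescence ratio at most library mean plus 5 SD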;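 also: more negative B-score means stronger inhibition of thallium flux through KCNK3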
KCNK9 inh = inhibitors of human KCNK9 two-pore domain potassium channel; Q9NPC2; HEK293 KCNK9, FluxOR thallium flux fluorescence; hits give low values; B-score at 10 µM; 310,000 tested, 1.2% active;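 active = ratio B-score over 3 SD below the library mean, with starting fluorescence within 5 SD of its mean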;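 also: negative B-score means less thallium flux so channel inhibition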
Cl transport mod = modulators of human KCC2 chloride dependent transport; 190,000 tested, 2.2% active; B-score of Tl+ flux slope (higher = more flux/activation; lower = inhibition) at 10 µM; KCC2 cells, thallium flux FluoZin-2 fluorescence;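 active = thallium flux slope and its plate-corrected score both differing from the plate sample mean at a set confidence after two filtering rounds, in either direction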;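 also: slope of fluorescence scaled to starting intensity during 10 to 20 s after thallium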
hERG protect = compounds protecting human hERG from proarrhythmic drug block | Q12809 | CHO-hERG, FluxOR thallium flux, dofetilide IC70 present | activation (rescue from dofetilide block), less the hit threshold, % at 10 µM | 310,000 tested, 0.51% active;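 active = activation above the mean of controls blocked by dofetilide plus 5 SD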;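 also: thallium influx through hERG after potassium depolarization seen as dye fluorescence rise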
KCNQ1 act = potentiates or activates the human KCNQ1 potassium channel; B-score at 10 µM; P51787; AID 2648; 310,000 tested, 0.35% active; CHO-K1 KCNQ1, thallium flux FluxOR fluorescence; hits give high values;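 active = fluorescence ratio B-score, a plate-corrected score, at least three library SD, with initial intensity B-score within 5 SD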
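Schedule – 37 °C overnight plating, 90-min dark dye load, 20-min compound pretreatment · System – stable KCNQ1 CHO-K1 line · Probe or stimulus – thallium- and potassium-containing depolarizing buffer · Measured by – kinetic FluxOR fluorescence, 10 s baseline plus 110 s post-stimulus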
KCNQ1 inh = inhibitors of human KCNQ1 potassium channel | 310,000 tested, 1.3% active | CHO-K1 KCNQ1, FluxOR thallium flux fluorescence; hits give high values | P51787 | AID 2642 | B-score at 10 µM;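 active = compounds whose thallium flux B-score, printed positive for inhibition, exceeds three library SD while starting fluorescence stays within three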;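 also: channel opened by potassium depolarization with thallium stimulus after 20 min compound exposure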
KCNK3 inh conf = human KCNK3 channel inhibition, confirmation assay | shares compounds with KCNK3 block | CHO-KCNK3 thallium flux, FluxOR fluorescence; 0% buffer, 100% carvedilol maximal block | ratio percent of control, % at 10 µM | 2,400 tested, 99% active | AID 651638;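 active = ratio percent of control, averaged over triplicates, above buffer control mean plus 5 SD, cut at about 64% in these data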;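 also: ratio is the fluorescence rise from min to max over baseline after thallium stimulus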
KCNK3 uninduced = activity in cells without induced KCNK3 expression; shares compounds with KCNK3 block; non-induced KCNK3 parental cells, FluxOR thallium flux; hits give low values; thallium flux ratio (lower = more inhibition) at 10 µM; 2,400 tested, 40% active;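 active = thallium flux ratio, averaged over three wells, more than 5 SD below the buffer control mean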;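 also: host cells are CHO cells without KCNK3 induction; ratio is peak minus trough fluorescence over baseline then normalized to buffer controls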
* hit, by the source's call; i = inactive; / = not tested or not shown. In the library only some 4.1% were active in any assay of this set; here they are far more common.

SMILES	KCNK3 block	KCNK9 inh	Cl transport mod	hERG protect	KCNQ1 act	KCNQ1 inh	KCNK3 inh conf	KCNK3 uninduced
O=C(N/N=C\c1ccc(Cl)cc1Cl)c1sccc1-n1cccc1	-9.41*	i	/	-1.7	i	i	93.3*	i
O=C(NC1CCN(C(=O)N2c3ccccc3Sc3ccccc32)CC1)c1ccccc1Cl	-10.4*	-7.34*	-0.924	-3.4	i	i	109.3*	i
Cc1ccc(S(=O)(=O)N2CCCC2)cc1C(=O)NCc1ccccn1	i	i	/	-5.4	i	i	/	/
CC(=O)c1nc2ccccc2n1S(=O)(=O)c1ccc(Cl)cc1	i	i	-0.294	-9.0	i	i	/	/
COc1cccc(/C=C2\SC(=O)N(CCC(=O)N3CCCCC3CCO)C2=O)c1 (centres undefined)	-11.1*	i	/	-12.3	i	i	77.7*	i
Cc1cccc(C(=O)NNC(=O)c2ccc(Br)cc2)c1	i	i	/	-5.2	i	i	/	/
Cc1cc(C=NCCO)c(C)n1-c1cc(Cl)ccc1Cl	i	i	-0.208	-12.1	i	i	/	/
O=C(Nc1ccccc1N1CCOCC1)c1ccc([N+](=O)[O-])s1	i	/	/	/	/	/	/	/
CCOC(=O)c1sc(NC(=O)C(CC)OC(=O)C(CC(C)C)NC(=O)c2ccccc2)nc1C (centres undefined)	-10.6*	i	/	-11.3	i	i	108.0*	i
COCCn1c(SCC(=O)N(C)c2c(N)n(Cc3ccccc3)c(=O)[nH]c2=O)nnc1-c1cccc(C)c1	i	i	/	-13.2	i	i	/	/
COc1ccc(F)cc1C(=O)C1CCCN(Cc2cccn2-c2ccccn2)C1 (centres undefined)	-10.1*	i	-0.802	-17.7	i	i	94.0*	i
CC(C)c1ccc(NC(=O)CN2C(=O)NC3(CCCCCCC3)C2=O)cc1	i	/	/	/	/	/	/	/
CSc1cccc(NC(=O)/C=C/c2cccc(Cl)c2)c1	-11.2*	i	-1.16	-12.8	i	11*	128.3*	0.158*
COc1ccc(C(=O)CC(=O)Nc2ccc([N+](=O)[O-])cc2)cc1	i	i	/	-8.0	i	i	/	/
O=C(CSc1ccc(-c2ccncc2)nn1)N1CCCCC1	i	i	0.53	-4.6	i	i	/	/
CCN(C(=O)C1CCCN(c2ncnc3c2nc2n3CCCCC2)C1)c1cccc(Cl)c1 (centres undefined)	-12.1*	i	/	-17.3	i	i	89.0*	i
CSc1ccc(CNC(=O)CCn2ccc3cc(S(=O)(=O)N4CCCC4)ccc32)cc1	-9.92*	i	/	-5.2	i	i	118.7*	0.155*
C=C1C(=O)OC2C=C(CO)C3OC3C3OC3(C)CC(OC(=O)/C(=C/C)COC(C)=O)C12 (centres undefined)	i	/	/	/	/	/	/	/
CCCCCCCOC(=O)c1ccc(OC(=O)c2cccnc2)cc1	-9.44*	i	/	-7.7	i	i	136.0*	0.14*
C=CCn1c(=NC(=O)CN2C(=O)CCC2=O)sc2cccc(OC)c21	i	i	/	-6.9	i	i	/	/
CC(C)CNC(=S)NNC(=O)c1csc2c1CCC(C)C2 (centres undefined)	i	i	-0.132	-8.4	i	i	/	/
CCOc1cc(/C=C2\COc3ccccc3C2=O)cc(Br)c1OCC(=O)N(C)C	i	i	/	-12.1	i	i	/	/
CC(=NC1CC1)c1c(-c2ccccc2)[nH]n(-c2nc3ccccc3s2)c1=O	i	i	-0.133	-3.7	i	i	/	/
CCOc1ccccc1/C=N/NC(=O)Cc1csc(Nc2cccc(C(F)(F)F)c2)n1	-8.75*	i	-0.0483	-2.7	i	i	131.0*	0.146*
O=C(CSc1nc2ccccc2c(=O)n1-c1ccccc1)N/N=C/C=C/c1ccccc1[N+](=O)[O-]	-9.13*	i	-1.23	-16.0	i	i	100.3*	i
SMILES	KCNK3 block	KCNK9 inh	Cl transport mod	hERG protect	KCNQ1 act	KCNQ1 inh	KCNK3 inh conf	KCNK3 uninduced
CN(Cc1ccccc1)C(=O)c1ccc(S(=O)(=O)N(C)c2ccccc2)cc1	i	/	/	/	/	/	/	/
COCC(C)NC(=O)CSc1ncnc2sc(-c3ccccc3)cc12 (centres undefined)	i	i	/	-11.6	i	i	/	/
O=C(NCC1CCCO1)c1ccc(S(=O)(=O)N2CCC(c3nc4ccc(Cl)cc4[nH]3)CC2)cc1 (centres undefined)	i	i	0.229	-7.6	i	i	/	/
C/C(=N\NC(=O)C1(C)CC1(Br)Br)c1cccc(NC(=O)c2ccc(C)o2)c1 (centres undefined)	-9.62*	i	/	-14.4	i	i	107.7*	0.139*
Cc1cccc(N2CCN(C(=O)c3ccccc3OCc3c(C)noc3C)CC2)c1C	i	i	/	-16.7	i	i	/	/
COc1ccc(NS(=O)(=O)c2cccc(C(=O)N/N=C(\C)c3cccnc3)c2)cc1	i	/	/	/	/	/	/	/
COCCN(C(=S)Nc1cc(C)cc(C)c1)C(C)c1ccco1 (centres undefined)	-9.04*	i	-1.65	-8.7	i	i	84.7*	i
O=C(Nc1ccc(S(=O)(=O)N2CCOCC2)cc1)c1cc(-c2cc(Cl)ccc2O)n[nH]1	-8.75*	i	0.224	-15.5	i	i	128.0*	0.134*
COC(=O)c1cccc(N2C(=O)C(Cl)=C(N3CCOCC3)C2=O)c1	-9.73*	i	/	-1.0	i	i	66.7*	i
Cc1ccc(C2Nc3ccc4ccccc4c3C3=C2C(=O)CC(C)(C)C3)o1 (centres undefined)	-8.97*	i	-0.158	-8.7	i	i	104.7*	i
O=C(COC(=O)/C=C/c1ccccc1)NC1CCS(=O)(=O)C1 (centres undefined)	i	/	/	/	/	/	/	/
Cc1ccc(C(=O)OCCOc2cccc(Cl)c2)cc1S(=O)(=O)N1CCOCC1	-11.8*	i	/	-8.4	i	i	93.7*	0.148*
COc1ccccc1Nc1nc(N)nc(CSC(=S)N2CCCCC2)n1	i	i	0.631	-6.7	i	i	/	/
Cc1cc([N+](=O)[O-])c2ccccc2c1NS(=O)(=O)c1ccccc1	i	/	/	/	/	/	/	/
CC(=O)c1ccc2c(c1)CC1(C2)Cc2cc3c(cc2C1)C(=O)CC3 (centres undefined)	i	/	/	/	/	/	/	/
CCN(CC(=O)NCc1ccc(F)cc1)C(=O)c1ccc(C)o1	i	i	/	-6.9	i	i	/	/
